Measles CPE: protection of cells from measles virus | Measles virus-infected cells, CPE protection, absorbance | protection (pct of control), % at 4 µM | 140,000 compounds, 1.5% hits | AID 841; in the data active = protection mostly above about 24%, no sharp cut-off; inactive = mostly below about 26%
FLuc stim CS: affects firefly luciferase, flagging false hits in luciferase stimulation screens. P08659. ATPlite luciferase biochemical, luminescence, 10 min; 0 = ATP-free wells, 1 = DMSO control. activation factor at 10 µM. 200,000 tested, under 10 active;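 active = luciferase activation factor, scaled between plate controls, of at least 2 with compound at 10 µM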
Target sequence (P08659 whole entry, looked up): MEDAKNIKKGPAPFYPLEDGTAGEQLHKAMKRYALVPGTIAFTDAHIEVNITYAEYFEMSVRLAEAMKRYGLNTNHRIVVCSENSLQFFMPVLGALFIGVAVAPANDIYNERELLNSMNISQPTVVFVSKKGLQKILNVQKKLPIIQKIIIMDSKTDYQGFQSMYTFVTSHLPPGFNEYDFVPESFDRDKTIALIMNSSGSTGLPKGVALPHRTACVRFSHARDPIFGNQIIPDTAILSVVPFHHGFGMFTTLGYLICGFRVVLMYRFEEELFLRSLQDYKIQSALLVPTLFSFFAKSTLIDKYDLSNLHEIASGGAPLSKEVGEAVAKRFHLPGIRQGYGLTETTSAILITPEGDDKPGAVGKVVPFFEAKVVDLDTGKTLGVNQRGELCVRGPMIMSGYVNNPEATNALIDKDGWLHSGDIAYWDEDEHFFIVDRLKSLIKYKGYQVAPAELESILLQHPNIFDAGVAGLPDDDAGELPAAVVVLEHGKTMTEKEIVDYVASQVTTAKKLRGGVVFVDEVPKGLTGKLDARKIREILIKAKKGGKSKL
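Material: Luciferase/luciferin reagent mix | Doses: Test compounds dosed from 2 mM stocks in 100% DMSO | Timing: 10 min incubation after luciferase reagent addition, room temperature | Measured by: Luminescence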
ABCB1 block: inhibitors of human ABCB1 transporter, ABCG2 counter-screen; 190,000 compounds, 0.067% hits; P08183; CCRF-Adr cells, JC-1 efflux, flow cytometry; inhibition, % at 6.6 µM; AID 1326; in the data active = inhibition above about 40%;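 note: 0% = vehicle and 100% = reference inhibitor; higher value means more JC-1 retained so stronger ABCB1 efflux block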
ABCG2 block: inhibitors of human ABCG2 transporter, ABCB1 counter-screen; Q9UNQ0; IgMXP3 cells, JC-1 efflux, flow cytometry; inhibition, % at 6.6 µM; 190,000 compounds, 0.1% hits;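 active = inhibition above 80%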;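 note: 0% = DMSO and 100% = nicardipine control wells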
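Test system: IgMXP3 cells (ABCG2) mixed with DDAO far-red-labelled CCRF-Adr cells (ABCB1). Reagent: JC-1 transporter substrate. Compound dosing: single test compound dose, 6.6 µM final. Times: 10 min compound exposure, 25 °C. Detection: flow cytometry of retained JC-1 fluorescence. Read-out basis: efflux inhibition in percent versus controls. Controls: nicardipine and DMSO wells.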
FLuc inhib CS: Photinus pyralis luciferase inhibition counter-screen. inhibition, % at 10 µM. 200,000 compounds, 1.5% hits. ATPLite firefly luciferase biochemical luminescence, 10 min. P08659. AID 1006;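 active = inhibition above about 50% when tested at 10 µM, limit read from the data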
DTT redox prof: compounds producing H2O2 with reducing agent – biochemical, NIH compound library profiling, artefact control for MLSCN library redox annotation, primary screen; 200,000 compounds, 0.03% hits; activation, % at 10 µM; DTT-dependent redox cycling H2O2, phenol red/HRP absorbance; 100% = 100 µM peroxide control, 0% = buffer;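 active = activation of at least 50% relative to the plate's high and low controls in the primary single-dose screen; inactive = activation below 50%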;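 note: compound incubated with DTT at 0.8 mM final as the reducing agent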
* hit, by the source's call. Rows were chosen to be rich in hits. Some 2.7% of all compounds tested hit in one or more screens of this group.

How did COc1ccc(C)cc1S(=O)(=O)N(CC(=O)Nc1cccc([N+](=O)[O-])c1)c1ccc(C)c(C)c1 do in these assays?
Measles CPE: 50*; FLuc stim CS: 1.1; ABCB1 block: 2; ABCG2 block: 2; FLuc inhib CS: -7; DTT redox prof: 0

What do the screens show for `COC(=O)C1C(c2ccc(N(C)C)cc2)C(C(=O)OC)S(=O)(=O)CS1(=O)=O` (configuration not stated)?
FLuc stim CS: 1; ABCB1 block: 0; ABCG2 block: -1; FLuc inhib CS: -3; DTT redox prof: 0

Results for Cc1cccc(-c2cc3c(nn2)-c2ccccc2C3=O)c1 ?
Measles CPE: 13; FLuc stim CS: 0.4; ABCB1 block: 1; ABCG2 block: 6; FLuc inhib CS: 62*; DTT redox prof: 0

How did COc1ccc(OC)c(NC(=O)c2ccccc2SC)c1 do in these assays?
Measles CPE: 5; FLuc stim CS: 1; ABCB1 block: 0; ABCG2 block: 2; FLuc inhib CS: -2; DTT redox prof: 0

What do the screens show for `COc1ccc2c(c1)CC/C(=C\C=C\c1ccccc1OC)C2=O`?
Measles CPE: 26; FLuc stim CS: 0.5; ABCB1 block: 0; ABCG2 block: -2; FLuc inhib CS: 52*; DTT redox prof: 4

What do the screens show for `O=C1CC(N2CCN(c3ccccc3)CC2)C(=O)N1CCc1ccccc1` (configuration not stated)?
Measles CPE: 40*; FLuc stim CS: 1; ABCB1 block: 0; ABCG2 block: 1; FLuc inhib CS: -4; DTT redox prof: -1

Results for COc1ccccc1NC(=O)/C=C/c1ccc2c(c1)OCO2 ?
FLuc stim CS: 0.4; ABCB1 block: 0; ABCG2 block: 4; FLuc inhib CS: 61*; DTT redox prof: 0

How did CC(C)OP(=O)(OC(C)C)C1(O)C(=O)Nc2ccccc21 (configuration not stated) do in these assays?
Measles CPE: 8; FLuc stim CS: 1.1; ABCB1 block: 1; ABCG2 block: 2; FLuc inhib CS: -8; DTT redox prof: 3

How did O=C(CNCCc1ccccc1)N1CCc2ccccc2C1 do in these assays?
FLuc stim CS: 1.1; ABCB1 block: 0; ABCG2 block: 0; FLuc inhib CS: -6; DTT redox prof: 0

Results for O=c1c2c3c(sc2nc2n1CCC2)CCCCC3 ?
FLuc stim CS: 1.1; ABCB1 block: 2; ABCG2 block: 8; FLuc inhib CS: -5; DTT redox prof: 0

What do the screens show for `Cc1csc(NC(=O)c2cc3c(s2)CCCCC3)n1`?
Measles CPE: 6; FLuc stim CS: 0.1; ABCB1 block: 1; ABCG2 block: 4; FLuc inhib CS: 95*; DTT redox prof: 0

How did CCCCCCNC(=O)C(C#N)c1nc2ccccc2nc1N1CCOCC1 (configuration not stated) do in these assays?
Measles CPE: 47*; FLuc stim CS: 1; ABCB1 block: 1; ABCG2 block: 8; FLuc inhib CS: -4; DTT redox prof: 1

What do the screens show for `O=C(NC(=S)Nc1ccc(N2CCCCC2)cc1)c1ccco1`?
Measles CPE: 6; FLuc stim CS: 0.4; ABCB1 block: 0; ABCG2 block: 3; FLuc inhib CS: 63*; DTT redox prof: 2

How did CCC(C)(C)C(=O)Nc1ncc(S(=O)(=O)c2ccc([N+](=O)[O-])cc2)s1 do in these assays?
Measles CPE: 53*; FLuc stim CS: 1; ABCB1 block: 2; ABCG2 block: 17; FLuc inhib CS: -4; DTT redox prof: 3

What do the screens show for `O=C(NNc1nc2cc3c(cc2s1)OCCO3)c1ccccc1`?
FLuc stim CS: 0.9; ABCB1 block: 0; ABCG2 block: 3; FLuc inhib CS: 11; DTT redox prof: 0

Results for CNc1nc(-c2ccccc2)[n+](-c2ccc(C)cc2)s1 ?
Measles CPE: 2; FLuc stim CS: 0.1; ABCB1 block: 4; ABCG2 block: 2; FLuc inhib CS: 89*; DTT redox prof: 0

Results for Cc1ccc(-c2nc(-c3ccccn3)no2)cc1Cl ?
Measles CPE: 1; FLuc stim CS: 0; ABCB1 block: 2; ABCG2 block: 55; FLuc inhib CS: 95*; DTT redox prof: -1

What do the screens show for `COc1ccc(S(=O)(=O)NNC(=O)C2CC(c3cccnc3)=NO2)cc1` (configuration not stated)?
FLuc stim CS: 1.1; ABCB1 block: 0; ABCG2 block: 1; FLuc inhib CS: -10; DTT redox prof: -1

Results for CCOC(=O)C1CCN(C(=O)CSCc2nc(-c3ccc(OCC)cc3)oc2C)CC1 ?
Measles CPE: 9; FLuc stim CS: 1.1; ABCB1 block: 1; ABCG2 block: 6; FLuc inhib CS: -5; DTT redox prof: -2

How did CC(=O)C1C(=O)CC(C)(O)C(C(C)=O)C1c1ccccc1 (configuration not stated) do in these assays?
FLuc stim CS: 1; ABCB1 block: 0; ABCG2 block: -2; FLuc inhib CS: 0; DTT redox prof: -1

What do the screens show for `O=c1c2cccnc2[nH]c(=S)n1CCCN1CCN(c2ccc(F)cc2)CC1`?
Measles CPE: 16; FLuc stim CS: 1.1; ABCB1 block: 1; ABCG2 block: 0; FLuc inhib CS: -5; DTT redox prof: 2

Results for O=C(c1ccco1)n1nc(-c2ccc(Cl)cc2)nc1NCc1ccco1 ?
Measles CPE: 2; FLuc stim CS: 1; ABCB1 block: 0; ABCG2 block: 14; FLuc inhib CS: -1; DTT redox prof: -2

How did C#CCn1c(S(=O)(=O)Cc2ccc(F)cc2)nc(-c2ccccc2)c1-c1ccccc1 do in these assays?
Measles CPE: 52*; FLuc stim CS: 1.1; ABCB1 block: 3; ABCG2 block: 10; FLuc inhib CS: -8; DTT redox prof: -9

Results for O=c1cc(CSc2ccccc2)nc(-c2ccncc2)[nH]1 ?
FLuc stim CS: 1; ABCB1 block: 0; ABCG2 block: 2; FLuc inhib CS: -5; DTT redox prof: -1

How did O=C1N=C(N2CCN(c3ccccc3)CC2)S/C1=C\c1cn[nH]c1-c1ccccc1 do in these assays?
Measles CPE: 29*; FLuc stim CS: 1; ABCB1 block: 1; ABCG2 block: 12; FLuc inhib CS: -2; DTT redox prof: 0

How did CC(=O)c1cccc(NC(=O)c2ccc3c(Cl)c4c(nc3c2)CCCC4)c1 do in these assays?
Measles CPE: 7; FLuc stim CS: 0.8; ABCB1 block: 1; ABCG2 block: 1; FLuc inhib CS: 20; DTT redox prof: 0

Results for CCOC(=O)c1sc(NS(=O)(=O)c2ccc(NC(C)=O)cc2)nc1C ?
Measles CPE: 19; FLuc stim CS: 1; ABCB1 block: 0; ABCG2 block: 0; FLuc inhib CS: 0; DTT redox prof: 1

From PubChem BioAssay
